Laboratory results reported in ChEMBL document CHEMBL1121524, “Studies of hypolipidemic agents. 1. Synthesis and hypolipidemic activities of alkoxycinnamic acid derivatives” (1980).

Columns and labels:
Rattus norvegicus [1] = experiment: In vivo hypolipidemic activity, expressed as percent decrease in serum triglyceride in rat, at dosage of 20 mg for 7 days.
Rattus norvegicus [2] = experiment: In vivo hypolipidemic activity, expressed as percent decrease in Triglyceride in rat, at dosage of 100 mg for 7 days.; type: functional
In short: (§1)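 Male Sprague-Dawley rats, 4 weeks old, kept on CE-2 chow for at least 1 week, then grouped (generally five per group). Compound was mixed into CE-2 powder and fed ad libitum for the stated period; controls received plain CE-2 powder. Diet level is given as mg/100 g (mg%), about equal to mg/kg/day. Total serum triglyceride was measured by the Ryan and Rasho method and reported as percent depression versus control group mean. Significance was p < 0.05.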

Rattus norvegicus [3] = species on record: Rattus norvegicus; experiment: Hypolipidemic activity expressed as percentage decrease in triglyceride in rat, at dosage of 50 mg for 7 days; type: functional
In short: as §1

Rattus norvegicus [4] = species on record: Rattus norvegicus; experiment: Hypolipidemic activity, expressed as percent decrease in serum cholesterol in rat, at dosage of 100 mg for 7 days by Zak et al method; type: functional
In short: as §1, with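 “cholesterol” for “triglyceride”, “Zak et al.” for “Ryan and Rasho”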

Rattus norvegicus [5] = experiment: In vivo hypolipidemic activity, expressed as percent decrease in serum cholesterol in rat, at dosage of 20 mg for 7 days.; type: functional
In short: as §1, with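 “cholesterol” for “triglyceride”, “Zak et al.” for “Ryan and Rasho”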

Rattus norvegicus [6] = species on record: Rattus norvegicus; experiment: Tested for the hypolipidemic activity, expressed as percent decrease in serum cholesterol in rat, at dosage of 50 mg for 7 days; type: functional
In short: as §1, with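 “cholesterol” for “triglyceride”, “Zak et al.” for “Ryan and Rasho”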

Rattus norvegicus [7] = species on record: Rattus norvegicus; experiment: Tested for the hypolipidemic activity, expressed as percent decrease in Triglyceride in rat, at dosage of 100 mg for 3 days by Ryan and Rasho method; type: functional
In short: as §1

Rattus norvegicus [8] = species on record: Rattus norvegicus; experiment: Tested for the hypolipidemic activity, expressed as percent decrease in serum cholesterol in rat, at dosage of 100 mg for 3 days by Zak et al method; type: functional
In short: as §1, with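 “cholesterol” for “triglyceride”, “Zak et al.” for “Ryan and Rasho”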

Rattus norvegicus [9] = species on record: Rattus norvegicus; experiment: Tested for the hypolipidemic activity, expressed as percent decrease in serum cholesterol in rat, at dosage of 100 mg for 6 days by Zak et al method; type: functional
In short: as §1, with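 “cholesterol” for “triglyceride”, “Zak et al.” for “Ryan and Rasho”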

Rattus norvegicus [10] = species on record: Rattus norvegicus; experiment: Tested for the hypolipidemic activity, expressed as percent decrease in Triglyceride in rat, at dosage of 100 mg for 6 days by Ryan and Rasho method; type: functional
In short: as §1

Rattus norvegicus [11] = species on record: Rattus norvegicus; experiment: Tested for the hypolipidemic activity, expressed as percent decrease in Triglyceride in rat, at dosage of 10 mg for 7 days by Ryan and Rasho method; type: functional
In short: as §1

Rattus norvegicus [12] = species on record: Rattus norvegicus; experiment: Tested for the hypolipidemic activity, expressed as percent decrease in serum cholesterol in rat, at dosage of 10 mg for 7 days by Zak et al method; type: functional
In short: as §1, with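 “cholesterol” for “triglyceride”, “Zak et al.” for “Ryan and Rasho”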

Rattus norvegicus [13] = species on record: Rattus norvegicus; experiment: tested for the hypolipidemic activity, expressed as percent decrease in Triglyceride in rat, at dosage of 50 mg for 3 days by Ryan and Rasho method; type: functional
In short: as §1

Rattus norvegicus [14] = species on record: Rattus norvegicus; experiment: tested for the hypolipidemic activity, expressed as percent decrease in serum cholesterol in rat, at dosage of 50 mg for 3 days by Zak et al method; type: functional
In short: as §1, with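 “cholesterol” for “triglyceride”, “Zak et al.” for “Ryan and Rasho”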

Rattus norvegicus [15] = species on record: Rattus norvegicus; experiment: tested for the hypolipidemic activity, expressed as percent decrease in serum cholesterol in rat, at dosage of 10 mg for 7 days by Zak et al method; type: functional
In short: as §1, with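 “cholesterol” for “triglyceride”, “Zak et al.” for “Ryan and Rasho”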

Rattus norvegicus [16] = species on record: Rattus norvegicus; experiment: tested for the hypolipidemic activity, expressed as percent decrease in Triglyceride in rat, at dosage of 10 mg for 7 days by Ryan and Rasho method; type: functional
In short: as §1

SMILES: CCCCCCCCCCCCCCOc1ccc(/C=C(\C)C(=O)O)cc1
- Decrease (Rattus norvegicus [1]): 38%
- Decrease (Rattus norvegicus [2]): 45%
- Decrease (Rattus norvegicus [3]): 26%
- Decrease (Rattus norvegicus [4]): 16%
- Decrease (Rattus norvegicus [5]): 12%
- Decrease (Rattus norvegicus [6]): 17%

SMILES: CCCCCCCCCCCCCCCCOc1ccc(/C=C(\C)C(=O)OCCCCl)cc1
- Decrease (Rattus norvegicus [7]): 25%
- Decrease (Rattus norvegicus [8]): 17%

SMILES: C/C(=C\c1ccc(Oc2ccccc2)cc1)C(=O)O
- Decrease (Rattus norvegicus [1]): 15%
- Decrease (Rattus norvegicus [5]): 8%

SMILES: C/C(=C\c1ccccc1)C(=O)OCC(O)CO (stereo unspecified)
- Decrease (Rattus norvegicus [7]): 22%
- Decrease (Rattus norvegicus [8]): 10%

SMILES: CCCCCCCCCCCCCCCCOc1ccc(/C=C/C(=O)OCCCO)cc1
- Decrease (Rattus norvegicus [7]): 16%
- Decrease (Rattus norvegicus [8]): 16%

SMILES: CCCCCCCCCCCCCCCCOc1ccc(/C=C(\C)C(=O)OCCO)cc1
- Decrease (Rattus norvegicus [7]): 59%
- Decrease (Rattus norvegicus [8]): 13%

SMILES: CCCCCCCCOc1ccc(/C=C/C(=O)OCC(O)CO)cc1 (stereo unspecified)
- Decrease (Rattus norvegicus [9]): 7%
- Decrease (Rattus norvegicus [10]): 15%

SMILES: CCCCOc1ccc(/C=C/C(=O)OCC(O)CO)cc1 (stereo unspecified)
- Decrease (Rattus norvegicus [9]): 7%
- Decrease (Rattus norvegicus [10]): 15%

SMILES: CCCCCCCCCCCCCCCCOc1ccc(/C=C/C(=O)O)cc1
- Decrease (Rattus norvegicus [5]): 2%
- Decrease (Rattus norvegicus [11]): 2%
- Decrease (Rattus norvegicus [12]): 7%

SMILES: CCCCOc1ccc(/C=C/C(=O)OCCCl)cc1
- Decrease (Rattus norvegicus [2]): 26%
- Decrease (Rattus norvegicus [4]): 0%

SMILES: CCCCCCCCCCCCCCCCOc1ccc(/C=C(\C)C(=O)OCCCO)cc1
- Decrease (Rattus norvegicus [7]): 43%
- Decrease (Rattus norvegicus [8]): 6%

SMILES: CCCCCCCCCCCCCCCCOc1ccc(/C=C/C(=O)OCCS(=O)(=O)[O-])cc1.[Na+]
- Decrease (Rattus norvegicus [2]): 47%
- Decrease (Rattus norvegicus [4]): 17%

SMILES: CCCCOc1ccc(/C=C/C(=O)OCCS(=O)(=O)[O-])cc1.[Na+]
- Decrease (Rattus norvegicus [2]): 9%
- Decrease (Rattus norvegicus [4]): -1%

SMILES: CCCCCCCCCCCCCCOc1ccc(/C=C(\C)C(=O)OCCC(=O)OC)cc1
- Decrease (Rattus norvegicus [1]): 7%
- Decrease (Rattus norvegicus [3]): 37%
- Decrease (Rattus norvegicus [5]): -1%
- Decrease (Rattus norvegicus [6]): 30%

SMILES: C=C(C)C(=O)OCCOC(=O)/C(C)=C/c1ccc(OCCCCCCCCCCCCCCCC)cc1
- Decrease (Rattus norvegicus [1]): 12%
- Decrease (Rattus norvegicus [13]): 27%
- Decrease (Rattus norvegicus [14]): 25%
- Decrease (Rattus norvegicus [2]): 62%
- Decrease (Rattus norvegicus [15]): 3%
- Decrease (Rattus norvegicus [4]): 35%
- Decrease (Rattus norvegicus [5]): 13%
- Decrease (Rattus norvegicus [16]): 10%

SMILES: C=C(C)C(=O)OCCCOC(=O)/C=C/c1ccc(OCCCCCCCCCCCCCCCC)cc1
- Decrease (Rattus norvegicus [2]): 0%
- Decrease (Rattus norvegicus [4]): 16%

SMILES: C/C(=C\c1ccc(Oc2ccccc2)cc1)C(=O)OCCCl
- Decrease (Rattus norvegicus [1]): 22%
- Decrease (Rattus norvegicus [3]): -6%
- Decrease (Rattus norvegicus [5]): 15%
- Decrease (Rattus norvegicus [6]): 14%

SMILES: C=CCOc1ccc(/C=C/C(=O)OCC(O)CO)cc1 (stereo unspecified)
- Decrease (Rattus norvegicus [7]): -14%
- Decrease (Rattus norvegicus [8]): 12%

SMILES: COc1ccc(/C=C/C(=O)OCC(O)CO)cc1 (stereo unspecified)
- Decrease (Rattus norvegicus [9]): 4%
- Decrease (Rattus norvegicus [10]): 31%

SMILES: C=C(C)C(=O)OCCOC(=O)/C=C/c1ccc(OCc2ccccc2)cc1
- Decrease (Rattus norvegicus [2]): 33%
- Decrease (Rattus norvegicus [4]): 13%

SMILES: C=C(C)C(=O)OCCOC(=O)/C=C/c1ccc(OCCCCCCCC)cc1
- Decrease (Rattus norvegicus [2]): -11%
- Decrease (Rattus norvegicus [4]): 16%

SMILES: O=C(/C=C/c1ccc(Oc2ccccc2)cc1)OCC(O)CO (stereo unspecified)
- Decrease (Rattus norvegicus [1]): 26%
- Decrease (Rattus norvegicus [3]): 29%
- Decrease (Rattus norvegicus [5]): 15%
- Decrease (Rattus norvegicus [6]): 11%

SMILES: CCCCCCCCCCCCCCOc1ccc(/C=C(\C)C(=O)OCC)cc1
- Decrease (Rattus norvegicus [1]): 37%
- Decrease (Rattus norvegicus [3]): 34%
- Decrease (Rattus norvegicus [5]): 6%
- Decrease (Rattus norvegicus [6]): 7%

SMILES: CCCCCCCCCCCCCCCCOc1ccc(/C=C/C(=O)OCCCCl)cc1
- Decrease (Rattus norvegicus [1]): 38%
- Decrease (Rattus norvegicus [2]): 44%
- Decrease (Rattus norvegicus [3]): 48%
- Decrease (Rattus norvegicus [4]): 22%
- Decrease (Rattus norvegicus [5]): 1%
- Decrease (Rattus norvegicus [6]): 5%
